# Activity calls are given as the source filed them. No cut-off for these calls is given here.
# Legend:
# [1] = target: T1, Glyceraldehyde-3-phosphate dehydrogenase, glycosomal (Trypanosoma cruzi, UniProt P22513); test: Inhibition of Trypanosoma cruzi recombinant glycosomal GAPDH expressed in Escherichia coli using GAPDH and D-glyceraldehyde-3-phosphate
# Method in brief: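 Recombinant T. cruzi GAPDH (20 nM; E. coli-expressed, purified by hydrophobic then cation-exchange chromatography) assayed at 25 °C in triplicate. Buffer: 100 mM triethanolamine-HCl pH 7.5, 1 mM EDTA, 1 mM 2-mercaptoethanol, 30 mM arsenate, 400 µM NAD+, 300 µM G-3-P. NADH formation read at 340 nm for 8 min. Initial rates give % inhibition; IC50 from ≥5 inhibitor concentrations by nonlinear regression.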
# [2] = target: T1, Glyceraldehyde-3-phosphate dehydrogenase, glycosomal; test: Non-competitive inhibition of Trypanosoma cruzi recombinant glycosomal GAPDH expressed in Escherichia coli assessed as dissociation constant for binary enzyme-inhibitor complex using NAD+ substrate by Lineweaver-Burk plot method
# Method in brief: (§1)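 Inhibition type and Ki/αKi were determined against each substrate (G-3-P or NAD+), varying that substrate at 3 or 4 inhibitor concentrations. Conditions were otherwise those of the 340 nm NADH assay: 20 nM recombinant GAPDH, pH 7.5 triethanolamine buffer, 25 °C. Double-reciprocal plots were used, with parameters fitted in an enzyme-kinetics module. Means are of ≥3 experiments.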
# [3] = target: T1, Glyceraldehyde-3-phosphate dehydrogenase, glycosomal; test: Non-competitive inhibition of Trypanosoma cruzi recombinant glycosomal GAPDH expressed in Escherichia coli assessed as dissociation constant for ternary enzyme-substrate-inhibitor complex using NAD+ substrate by Lineweaver-Burk plot method; method in brief: as §1
# [4] = target: T1, Glyceraldehyde-3-phosphate dehydrogenase, glycosomal; test: Non-competitive inhibition of Trypanosoma cruzi recombinant glycosomal GAPDH expressed in Escherichia coli assessed as dissociation constant for binary enzyme-inhibitor complex using D-glyceraldehyde-3-phosphate substrate by Lineweaver-Burk plot method; method in brief: as §1
# [5] = target: T1, Glyceraldehyde-3-phosphate dehydrogenase, glycosomal; test: Non-competitive inhibition of Trypanosoma cruzi recombinant glycosomal GAPDH expressed in Escherichia coli assessed as dissociation constant for ternary enzyme-substrate-inhibitor complex using D-glyceraldehyde-3-phosphate substrate by Lineweaver-Burk plot method; method in brief: as §1
# [6] = target: Glyceraldehyde-3-phosphate dehydrogenase, glycosomal (Trypanosoma cruzi) (UniProt P22513); test: Inhibition of Trypanosoma cruzi recombinant glycosomal GAPDH expressed in Escherichia coli using GAPDH and D-glyceraldehyde-3-phosphate in presence of 0.01% Triton X-100
# Method in brief: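 Assay as for the standard GAPDH rate measurement: 20 nM recombinant enzyme, triethanolamine-HCl pH 7.5 with EDTA, 2-mercaptoethanol, arsenate, 400 µM NAD+ and 300 µM G-3-P, 25 °C, NADH followed at 340 nm. Triton X-100 was added to 0.01% final, from a freshly made 1% (v/v) stock in triethanolamine buffer, to test for nonspecific inhibition.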
# T1 sequence (P22513 whole entry): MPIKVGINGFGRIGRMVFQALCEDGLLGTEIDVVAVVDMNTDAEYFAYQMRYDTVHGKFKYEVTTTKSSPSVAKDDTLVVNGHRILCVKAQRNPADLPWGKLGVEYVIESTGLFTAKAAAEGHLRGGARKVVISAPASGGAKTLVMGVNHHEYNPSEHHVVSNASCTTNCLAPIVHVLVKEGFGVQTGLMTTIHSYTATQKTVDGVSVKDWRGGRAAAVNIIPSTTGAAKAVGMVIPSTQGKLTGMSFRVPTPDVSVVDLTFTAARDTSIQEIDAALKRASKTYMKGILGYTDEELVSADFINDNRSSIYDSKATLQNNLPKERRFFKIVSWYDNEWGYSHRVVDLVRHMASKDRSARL
# Chain of Glyceraldehyde-3-phosphate dehydrogenase, glycosomal (Trypanosoma cruzi) (P22513 whole entry): as above
SMILES,IC50 [1] [µM],other results
CCOC(=O)c1c(C=CCCCCCCOC2CCCCO2)cccc1OC (mixture of isomers),> 300,–
CCCCCCCCCCC=Cc1cccc(OC)c1C(=O)OCC (mixture of isomers),> 300,–
CCOC(=O)c1c(O)cccc1CCCCCCO,> 250,–
CCOC(=O)c1c(C=CCCCCCCCCOC2CCCCO2)cccc1OC (mixture of isomers),> 300,–
CCOC(=O)c1c(C=CCCCCOC2CCCCO2)cccc1OC (mixture of isomers),> 300,–
CCCCCCCCCc1cccc(O)c1C(=O)OCC,> 250,–
CCCCCCCC=Cc1cccc(OC)c1C(=O)OCC (mixture of isomers),> 300,–
CCOC(=O)c1c(CCCCCCOC2CCCCO2)cccc1OC (configuration not stated),> 250,–
CCCCCCCCCc1cccc(OC)c1C(=O)OCC,> 250,–
CCCCCCCCCCCCc1cccc(OC)c1C(=O)OCC,> 250,–
CCOC(=O)c1c(O)cccc1CCCCCCCCCCO,> 250,–
O=CCCCCCCCc1cccc(O)c1C(=O)O,> 250,–

# Further lines, with some results ahead:
IC50 [1] [µM],SMILES,other results
> 250,CCOC(=O)c1c(CCCCCCCCOC2CCCCO2)cccc1OC (configuration not stated),–
240,O=C(O)c1c(O)cccc1CCCCCCCCCCO,–
28,C=CC/C=C\C/C=C\CCCCCCCc1cccc(O)c1C(=O)O [ANACARDIC ACID],Ki [2]: 4 µM; Ki [3]: 6 µM; Ki [4]: 2 µM; Ki [5]: 4 µM; inhibition [6]: Active
200,CCCCCCCCCc1cccc(O)c1C(=O)O,–
> 250,CCOC(=O)c1c(CCCCCCCCCCOC2CCCCO2)cccc1OC (configuration not stated),–
> 250,O=C(O)c1c(O)cccc1CCCCCCCCO,–
> 250,O=C(O)c1c(O)cccc1CCCCCCO,–
> 250,CCOC(=O)c1c(O)cccc1CCCCCCCCO,–
55,CCCCCCCCCCCCc1cccc(O)c1C(=O)O,Ki [2]: 5 µM; Ki [3]: 43 µM; Ki [4]: 4 µM; Ki [5]: 38 µM; inhibition [6]: Active
215,CCCCCCCCCCCCc1cccc(O)c1C(=O)OCC,–

# Reference: ChEMBL document CHEMBL1781931, “Anacardic acid derivatives as inhibitors of glyceraldehyde-3-phosphate dehydrogenase from Trypanosoma cruzi” (Bioorg Med Chem, 2008)
